This is an account of results in paper PMC6054565 (ACS chemical biology, 2018).

Test in all cases: chemiluminescence
Common to all, as to format: binding

For assay [1], the target named is TcYcgR. As to conditions: read-out: KD^a; 50 nM protein; 50 mM HEPES pH 7.2, 100 mM KCl, 10 mM DTT, 0.1% BSA; 28 °C. The gist of the method: (§1)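 Purified from E. coli co-expressing the c-di-GMP phosphodiesterase PdeH. Biosensor (YcgR domain inserted at the 91/92 site of split RLuc8) at 50 nM with c-di-GMP in 100 µL, equilibrated ≥10 min at 28 °C. Injected 20 µL of 60 µM coelenterazine-h in 50 mM HEPES pH 7.2, 100 mM KCl, 300 mM ascorbate. Total luminescence integrated 10 s after a 3 s delay.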

Assay [2] concerns the target TbYcgR. As to conditions: read-out: KD^a; 50 nM protein; 50 mM HEPES pH 7.2, 100 mM KCl, 10 mM DTT, 0.1% BSA; 28 °C. The gist of the method:
as §1

The target of assay [3] is T1, EcYcgR (Escherichia coli, UniProt P76010).
T1 sequence (P76010 1-244): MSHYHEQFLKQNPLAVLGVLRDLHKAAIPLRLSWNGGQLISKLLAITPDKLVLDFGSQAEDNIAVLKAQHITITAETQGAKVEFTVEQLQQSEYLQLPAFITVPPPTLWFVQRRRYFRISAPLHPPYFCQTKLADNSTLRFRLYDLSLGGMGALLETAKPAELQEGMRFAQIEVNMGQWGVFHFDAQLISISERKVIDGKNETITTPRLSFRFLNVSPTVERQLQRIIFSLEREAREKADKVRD
The gist of the method: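 Then 20 µL of 60 µM coelenterazine-h (in HEPES/KCl/300 mM ascorbate, equilibrated at RT for at least 30 min) was injected. Total luminescence was integrated for 10 s after a 3 s delay at 28 °C.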

The target in assay [4] is TmYcgR. Conditions: read-out: KD^a; 50 nM protein; 50 mM HEPES pH 7.2, 100 mM KCl, 10 mM DTT, 0.1% BSA; 28 °C. In short, it runs like this:
as §1

The target in assay [5] is ToYcgR. Conditions: read-out: KD^a; 50 nM protein; 50 mM HEPES pH 7.2, 100 mM KCl, 10 mM DTT, 0.1% BSA; 28 °C. The gist of the method: as §1
For assay [6], the target named is BtYcgR. As to conditions: read-out: KD^a; 50 nM protein; 50 mM HEPES pH 7.2, 100 mM KCl, 10 mM DTT, 0.1% BSA; 28 °C. In short, it runs like this: as §1
The target of assay [7] is TuYcgR. Conditions: read-out: KD^a; 50 nM protein; 50 mM HEPES pH 7.2, 100 mM KCl, 10 mM DTT, 0.1% BSA; 28 °C. The gist of the method: as §1
Assay [8] addresses CpYcgR. As to conditions: read-out: KD^a; 50 nM protein; 50 mM HEPES pH 7.2, 100 mM KCl, 10 mM DTT, 0.1% BSA; 28 °C. The gist of the method: as §1
In assay [9] the target is PtYcgR. As to conditions: read-out: KD^a; 50 nM protein; 50 mM HEPES pH 7.2, 100 mM KCl, 10 mM DTT, 0.1% BSA; 28 °C. In short, it runs like this:
as §1

Assay [10] has as its target CbYcgR. As to conditions: read-out: KD^a; 50 nM protein; 50 mM HEPES pH 7.2, 100 mM KCl, 10 mM DTT, 0.1% BSA; 28 °C. In short, it runs like this: as §1
For assay [11], the target named is BvYcgR. As to conditions: read-out: KD^a; 50 nM protein; 50 mM HEPES pH 7.2, 100 mM KCl, 10 mM DTT, 0.1% BSA; 28 °C. The gist of the method:
as §1

Assay [12] has as its target DnYcgR. Conditions: read-out: KD^a; 50 nM protein; 50 mM HEPES pH 7.2, 100 mM KCl, 10 mM DTT, 0.1% BSA; 28 °C. The gist of the method: as §1

Each structure is given as a SMILES string.

As a reminder, the Kd is the equilibrium constant for the complex coming apart.

In the case of `Nc1nc2c(ncn2[C@@H]2O[C@@H]3COP(=O)(O)O[C@H]4[C@@H](O)[C@H](n5cnc6c(=O)[nH]c(N)nc65)O[C@@H]4COP(=O)(O)O[C@H]3[C@H]2O)c(=O)[nH]1` [c-di-GMP], the equilibrium dissociation constant (Kd) in assay [1] is 59 ± 2 nM; in [2], less than 50 nM; in assay [3], 354 ± 18 nM; in assay [4], less than 50 nM; in assay [5], 379 ± 23 nM; in assay [6] it was 286 ± 17 nM. Also, the Kd in assay [7] is less than 50 nM; in assay [8] it was less than 50 nM; in assay [9], less than 50 nM; in assay [10] it was less than 50 nM; in [11], 105 ± 2 nM; in assay [12], 303 ± 15 nM.
